According to ChEMBL document CHEMBL1152490, “SAR study of clubbed [1,2,4]-triazolyl with fluorobenzimidazoles as antimicrobial and antituberculosis agents” (Eur J Med Chem, 2009):
Values after ≈ are worked out from the molar mass of the structure shown.

Columns and labels:
[1] = Cytotoxicity against african green monkey Vero C1008 cells at 6.25 to 50 µg/ml by neutral red uptake assay; format: cell-based; settings: chlorocebus sabaeus
Staphylococcus aureus = assay: Antimicrobial activity against Staphylococcus aureus after 24 hrs by agar well diffusion assay; format: functional
Method in brief: (§1)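 Agar well diffusion with modifications, gentamycin as reference standard. Wells 10 mm in diameter punched in agar plates with a sterile steel borer. Strains were kept on agar medium. Compounds were dissolved and applied at 0.5% to 1.0%. Incubation at 24–28 °C for 24 h, then bacterial inhibition was scored.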

[2] = test system: Salmonella enterica subsp. enterica; assay: Antimicrobial activity against Salmonella typhosa after 24 hrs by agar well diffusion assay; format: functional, Salmonella enterica subsp. enterica serovar Typhi
Method in brief: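 Agar well diffusion, modified; wells punched with a 10 mm sterile borer. Test compounds applied on impregnated sterile disks at concentrations of 0.5% to 1.0%, with gentamycin as reference standard. Plates incubated at 24–28 °C for 24 h, then bacterial inhibition scored.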

Escherichia coli = assay: Antimicrobial activity against Escherichia coli after 24 hrs by agar well diffusion assay; format: functional; method in brief: as §1
Pseudomonas aeruginosa = assay: Antimicrobial activity against Pseudomonas aeruginosa after 24 hrs by agar well diffusion assay; format: functional; method in brief: as §1
[3] = test system: Mycobacterium tuberculosis; assay: Antitubercular activity against Mycobacterium tuberculosis H37Rv by microplate alamar blue assay; format: functional
Method in brief: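 Compounds active in the primary screen were retested at lower concentrations against M. tuberculosis H37Rv by microplate Alamar Blue assay. MIC taken as the lowest concentration giving a 95% fall in fluorescence relative to controls. Rifampin was the reference compound.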

[4] = test system: Mycobacterium tuberculosis; assay: Antitubercular activity against Mycobacterium tuberculosis H37Rv at 6.25 […] by microplate alamar blue assay; format: functional
Method in brief: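 M. tuberculosis H37Rv (ATCC 27294) in BACTEC 12B medium, primary screen by broth microdilution microplate Alamar Blue assay at a single concentration of […]. Fluorescent compounds were tested instead in the BACTEC 460 radiometric system.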

Row | Molecule | Activity [1] | inhibition zone (IZ) (Staphylococcus aureus) | inhibition zone (IZ) [2] | inhibition zone (IZ) (Escherichia coli) | inhibition zone (IZ) (Pseudomonas aeruginosa) | MIC [3] | growth inhibition (GI) [4] | inhibition zone (IZ) ([2]; Salmonella enterica subsp. enterica serovar Typhi)
1 | N#CCn1c(-c2ccc(-n3cncn3)cc2)nc2c(F)cc(F)cc21 | Non-toxic | 27 mm | 20 mm | 24 mm | 26 mm | 1.56 µg/mL (≈ 4.64 µM) | 96% | –
2 | Fc1cc(F)c2nc(-c3ccc(-n4cncn4)cc3)n(Cc3cccc(Cl)c3)c2c1 | Non-toxic | 26 mm | 18 mm | 19 mm | 22 mm | 0.58 µg/mL (≈ 1.37 µM) | 96% | –
3 | Cc1ccc(S(=O)(=O)n2c(-c3ccc(-n4cncn4)cc3)nc3c(F)cc(F)cc32)cc1 | Non-toxic | 14 mm | 16 mm | 16 mm | 12 mm | < 6.25 µg/mL | – | –
4 | Cc1ccccc1Cn1c(-c2ccc(-n3cncn3)cc2)nc2c(F)cc(F)cc21 | Non-toxic | 19 mm | 14 mm | 18 mm | 21 mm | < 6.25 µg/mL | – | –
5 | Fc1cc(F)c2nc(-c3ccc(-n4cncn4)cc3)n(Cc3ccccc3)c2c1 | Non-toxic | 19 mm | 13 mm | 15 mm | 20 mm | < 6.25 µg/mL | – | –
6 | Fc1ccc(Cn2c(-c3ccc(-n4cncn4)cc3)nc3c(F)cc(F)cc32)cc1 | Non-toxic | 25 mm | 21 mm | 19 mm | 23 mm | 3.13 µg/mL (≈ 7.72 µM) | 96% | –
7 | CCCn1c(-c2ccc(-n3cncn3)cc2)nc2c(F)cc(F)cc21 | Non-toxic | 21 mm | 19 mm | 18 mm | 23 mm | < 6.25 µg/mL | – | –
8 | GENTAMICIN | – | – | – | 31 mm | – | – | – | 30 mm
9 | CO[C@H]1/C=C/O[C@@]2(C)Oc3c(C)c(O)c4c(O)c(c(/C=N/N5CCN(C)CC5)c(O)c4c3C2=O)NC(=O)/C(C)=C\C=C\[C@H](C)[C@H](O)[C@@H](C)[C@@H](O)[C@@H](C)[C@H](OC(C)=O)[C@@H]1C [RIFAMPIN] | – | – | – | – | – | 0.015 µg/mL (≈ 0.0182 µM) | 96% | –
10 | Fc1cccc(Cn2c(-c3ccc(-n4cncn4)cc3)nc3c(F)cc(F)cc32)c1 | Non-toxic | 29 mm | 24 mm | 22 mm | 26 mm | 0.36 µg/mL (≈ 0.888 µM) | 96% | –
11 | Cc1cccc(Cn2c(-c3ccc(-n4cncn4)cc3)nc3c(F)cc(F)cc32)c1 | Non-toxic | 21 mm | 16 mm | 18 mm | 18 mm | < 6.25 µg/mL | – | –
12 | C#CCn1c(-c2ccc(-n3cncn3)cc2)nc2c(F)cc(F)cc21 | Non-toxic | 25 mm | 24 mm | 21 mm | 23 mm | 3.13 µg/mL (≈ 9.33 µM) | 96% | –
13 | Cn1c(-c2ccc(-n3cncn3)cc2)nc2c(F)cc(F)cc21 | Non-toxic | 28 mm | 19 mm | 21 mm | 26 mm | < 6.25 µg/mL | – | –
14 | COc1cccc(Cn2c(-c3ccc(-n4cncn4)cc3)nc3c(F)cc(F)cc32)c1 | Non-toxic | 24 mm | 21 mm | 22 mm | 22 mm | 3.13 µg/mL (≈ 7.5 µM) | 96% | –
15 | CCn1c(-c2ccc(-n3cncn3)cc2)nc2c(F)cc(F)cc21 | Non-toxic | 23 mm | 14 mm | 16 mm | 18 mm | < 6.25 µg/mL | – | –
16 | Fc1cc(F)c2nc(-c3ccc(-n4cncn4)cc3)n(Cc3cccc(C(F)(F)F)c3)c2c1 | Non-toxic | 22 mm | 18 mm | 20 mm | 21 mm | < 6.25 µg/mL | – | –
17 | C=CCn1c(-c2ccc(-n3cncn3)cc2)nc2c(F)cc(F)cc21 | Non-toxic | 20 mm | 23 mm | 23 mm | 22 mm | < 6.25 µg/mL | – | –
